Consider two compounds from ChEMBL document CHEMBL4350963, “Discovery and Lead-Optimization of 4,5-Dihydropyrazoles as Mono-Kinase Selective, Orally Bioavailable and Efficacious Inhibitors of Receptor Interacting Protein 1 (RIP1) Kinase” (J Med Chem, 2019).

In brackets after ≈: the same amount, converted by molar mass. A value given as a limit tells only on which side of the number the result lay.

Data set [1] in a line: Oral bioavailability in minipig at 2 mg/kg. The format is ADME, organism-based, Sus scrofa. Conditions: pig, in vivo.
Data set [2] can be described thus: AUC (0 to infinity) in minipig at 1 mg/kg, iv. Type of data set: ADME, organism-based, Sus scrofa. Also on record: dose 1 mg/kg, route intravenous, time infinity. Conditions: pig, in vivo.
Data set [3] can be described thus: AUC (0 to infinity) in rat at 1 mg/kg, iv. Type of data set: ADME, organism-based. Also on record: dose 1 mg/kg, time infinity, route intravenous. To be noted: in vivo. Summed up: (§1)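 Rat pharmacokinetics: the iv arm was dosed at 1 mg/kg in 5% DMSO/20% Cavitron aqueous solution. The oral arm was dosed at 2 mg/kg in 5% DMSO/6% Cavitron aqueous solution. Bioavailability was calculated non-crossover, from average exposures in separate oral and iv studies.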

The nature of data set [4]: AUC (0 to infinity) in mouse at 2 mg/kg, iv. Type of data set: ADME, organism-based. Also on record: dose 2 mg/kg, time infinity, route intravenous. Conditions: in vivo.
The nature of data set [5]: Cmax in monkey at 2 mg/kg, po. Type of data set: ADME, organism-based, Macaca mulatta. Also on record: dose 2 mg/kg, route oral. Conditions: rhesus monkey, in vivo.
A short description of data set [6]: Tmax in minipig at 2 mg/kg, po. Type of data set: ADME, organism-based, Sus scrofa. Conditions: pig, in vivo.
The nature of data set [7]: Tmax in mouse at 30 mg/kg, po. Type of data set: ADME, organism-based. To be noted: in vivo.
A short description of data set [8]: Tmax in monkey at 2 mg/kg, po. The format is ADME, organism-based, Macaca mulatta. Conditions: rhesus monkey, in vivo.
A short description of data set [9]: Volume of distribution at steady state in minipig at 1 mg/kg, iv. Conditions: pig, in vivo, read-out: Vdss. The format is ADME, organism-based, Sus scrofa.
Data set [10] can be described thus: Volume of distribution at steady state in rat at 1 mg/kg, iv. The format is ADME, organism-based. Conditions: in vivo, read-out: Vdss.
The nature of data set [11]: Tmax in rat at 2 mg/kg, po. Type of data set: ADME, organism-based. Conditions: in vivo.
Data set [12] in a line: Oral bioavailability in monkey at 2 mg/kg. Type of data set: ADME, organism-based, Macaca mulatta. Conditions: rhesus monkey, in vivo.
Data set [13] in a line: Volume of distribution at steady state in monkey at 1 mg/kg, iv. The format is ADME, organism-based, Macaca mulatta. To be noted: rhesus monkey, in vivo, read-out: Vdss.
A short description of data set [14]: Cmax in minipig at 2 mg/kg, po. Type of data set: ADME, organism-based, Sus scrofa. Also on record: dose 2 mg/kg, route oral. To be noted: pig, in vivo.
Data set [15] in a line: Volume of distribution at steady state in mouse at 2 mg/kg, iv. The format is ADME, organism-based. Conditions: in vivo, read-out: Vdss.
A short description of data set [16]: Chromatographic hydrophobicity index, log D of the compound at pH 7.4 by reverse-phase HPLC analysis. The format is physicochemical. Conditions: buffer. Summed up:
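Log D at pH 7.4 was calculated from the retention time on a fast-gradient reverse-phase HPLC run.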

A short description of data set [17]: Solubility of the compound in fasted state simulated intestinal fluid measured after 4 hrs. The format is physicochemical.
The nature of data set [18]: AUC (0 to infinity) in monkey at 1 mg/kg, iv. Type of data set: ADME, organism-based, Macaca mulatta. Also on record: dose 1 mg/kg, time infinity, route intravenous. To be noted: rhesus monkey, in vivo.
The nature of data set [19]: Cmax in rat at 2 mg/kg, po. Also on record: dose 2 mg/kg, route oral. The format is ADME, organism-based. Conditions: in vivo. Summed up:
as §1

The nature of data set [20]: Cmax in mouse at 30 mg/kg, po. Conditions: in vivo. Also on record: dose 30 mg/kg, route oral. The format is ADME, organism-based. Summed up:
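Mouse pharmacokinetics: the iv arm received 2 mg/kg in 5% DMSO/20% Cavitron aqueous solution. The oral arm received 30 mg/kg as a suspension in 1% aqueous methylcellulose.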

A short description of data set [21]: Oral bioavailability in rat at 2 mg/kg. Type of data set: ADME, organism-based. Conditions: in vivo.
A short description of data set [22]: Time at which mouse plasma concentration stays above in vitro IC50 for RIP1 in mouse L929 cells assessed as reduction in TNFalpha/QVD-Oph-induced necroptosis in mouse at 10 mg/kg/day added to chow pellets. The format is ADME, organism-based. To be noted: in vivo.
Data set [23] in a line: Time at which mouse plasma concentration stays above in vitro IC90 for RIP1 in mouse L929 cells assessed as reduction in TNFalpha/QVD-Oph-induced necroptosis in mouse at 100 mg/kg/day added to chow pellets. The format is ADME, organism-based. Conditions: in vivo.
Data set [24] in a line: Unbound brain to blood concentration ratio in C57BL/6 mouse at 9.6 to 96 mg/kg/day added to chow pellets. The format is ADME, organism-based. Conditions: po, read-out: K(p,uu,brain).

Usually AUC(0-inf) stands for the area under the concentration-time curve extrapolated to infinity. Usually Cmax stands for the highest concentration seen after dosing. The Tmax is the time from dosing to the highest level. What is called chromatographic logD is lipophilicity estimated from chromatographic retention. The term solubility denotes the concentration that dissolves in the medium under given conditions.

With `Cc1nnc(N2CCC(C(=O)N3N=CC[C@H]3c3cc(F)cc(F)c3)CC2)o1`, the values for the bioavailability in data set [1], in data set [12] and in [21] were 65%, 40% and 130%, respectively. Further, the AUC(0-inf) was 1300 ng·h/mL in data set [2], 1300 ng·h/mL in [3], 1100 ng·h/mL in data set [4] and 3100 ng·h/mL in [18]. Further, the Cmax is 480 ng/mL in [5], 576 ng/mL in [14], 1100 ng/mL in data set [19] and 5410 ng/mL in [20]. Also, the Tmax in [6] is 80 min; in [7], 30 min; in data set [8] it was 120 min; in data set [11], 25 min. For the same compound, the Vd in [9] is 1.3 L/kg; in data set [10], 1.3 L/kg; in data set [13], 1.1 L/kg; in data set [15], 1.8 L/kg. In data set [16], this compound displayed a chromatographic logD of 3.6. Also, the solubility at 4 h in data set [17] was 250 µg/mL (≈ 666 µM).
`N#Cc1cc(N2CCC(C(=O)N3N=CC[C@H]3c3cc(F)cc(F)c3)CC2)ncn1`: the AUC(0-inf) in [3] was 410 ng·h/mL. For the same compound, in data set [10], the Vd amounted to 4.6 L/kg. In addition, in data set [11], the Tmax is 30 min. For the same compound, the Time in data set [22] and in data set [23] was > 24 h in each case. Moreover, the chromatographic logD in data set [16] amounted to 5. The compound further returned a Cmax in data set [19] of 215 ng/mL. For the same compound, in data set [21], the bioavailability came out at 88%. Also, the Kp uu in data set [24] was 2.5.
